From ChEMBL document CHEMBL5724801, “EUbOPEN Chemogenomics Library - Multiplex” (2024)
Where “and” joins values, the source holds several entries; their conditions need not be identical. Equal values may be shown once.

System: HEK-293T
Assay: Multiplex assay against HEK293T
Type: toxicity, cell-based
Conditions: human
In short: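 Tubulin, mitochondrial-mass and membrane-permeability phenotypes are per cents of healthy-nucleus cells. Cells were gated by CellPathfinder machine learning into Hoechst high-intensity objects or normal cells, normal cells into healthy, pyknosed or fragmented nuclei, and pyknosed cells into mitotic or apoptotic. Before that, live cells stained at seeding with Hoechst33342, BioTracker Green Microtubule Cytoskeleton Dye, MitoTracker Red and Annexin V Alexa Fluor 680 were imaged on a CQ1 microscope at 37°C and 5% CO2 after compound addition.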

[1] = 12 h, 1 µM, compound concentration 1 uM
[2] = 12 h, 10 µM, compound concentration 10 uM
[3] = 24 h, 1 µM, compound concentration 1 uM
[4] = 24 h, 10 µM, compound concentration 10 uM
[5] = 48 h, 1 µM, compound concentration 1 uM
[6] = 48 h, 10 µM, compound concentration 10 uM

O=c1cccc2n1C[C@@H]1CNC[C@H]2C1 [CYTISINICLINE]
Population Apoptotic (%) [1]: 13.38% and 21.1% | Population Fragmented Nuclei (%) [1]: 1.29% and 6.54% | Population Healthy Nuclei (%) [1]: 52.75% and 22.22% | Population Hoechst High Intensity Objects (%) [1]: 0.64% and 0% | Population Membrane Permeable-Phenotype (%) [1]: 0.61% and 0% | Population Mitochondria Different-Phenotype (%) [1]: 39.26% and 17.65% | Population Mitotic Cells (%) [1]: 86.62% and 78.9% | Population Normal (%) [1]: 99.36% and 100% | Population Pyknosed Nuclei (%) [1]: 45.95% and 71.24% | Total Cell Count [1]: 311 and 153 | Population Apoptotic (%) [2]: 15.45% and 10.14% | Population Fragmented Nuclei (%) [2]: 3.17% and 4.62% | Population Hoechst High Intensity Objects (%) [2]: 0% | Population Membrane Permeable-Phenotype (%) [2]: 0.66% and 0% | Population Mitochondria Different-Phenotype (%) [2]: 17.11% and 7.41% | Population Mitotic Cells (%) [2]: 84.55% and 89.86% | Population Normal (%) [2]: 100% | Population Pyknosed Nuclei (%) [2]: 43.31% and 79.77% | Total Cell Count [2]: 284 and 173 | Population Apoptotic (%) [3]: 15.52% and 25.56% | Population Fragmented Nuclei (%) [3]: 1.39% and 3.33% | Population Healthy Nuclei (%) [3]: 75.5% and 36.67% | Population Hoechst High Intensity Objects (%) [3]: 0.2% and 0% | Population Membrane Permeable-Phenotype (%) [3]: 1.32% and 5.45% | Population Mitochondria Different-Phenotype (%) [3]: 17.41% and 14.55% | Population Mitotic Cells (%) [3]: 84.48% and 74.44% | Population Normal (%) [3]: 99.8% and 100% | Population Pyknosed Nuclei (%) [3]: 23.11% and 60% | Population Tubulin-Different-Phenotype (%) [3]: 11.08% and 16.36% | Population Apoptotic (%) [4]: 18.82% and 14.41% | Population Fragmented Nuclei (%) [4]: 2.13% and 5.14% | Population Healthy Nuclei (%) [4]: 81.43% and 42.99% | Population Hoechst High Intensity Objects (%) [4]: 0% | Population Membrane Permeable-Phenotype (%) [4]: 0.24% and 0% | Population Mitochondria Different-Phenotype (%) [4]: 15.44% and 7.61% | Population Mitotic Cells (%) [4]: 81.18% and 85.59% | Population Normal (%) [4]: 100% | Population Tubulin-Different-Phenotype (%) [4]: 7.6% and 1.09% | Total Cell Count [4]: 517 and 214 | Population Fragmented Nuclei (%) [5]: 2.45% and 3.98% | Population Healthy Nuclei (%) [5]: 88.37% and 61.69% | Population Hoechst High Intensity Objects (%) [5]: 0% | Population Membrane Permeable-Phenotype (%) [5]: 2.27% and 1.61% | Population Mitochondria Different-Phenotype (%) [5]: 16.42% and 20.97% | Population Mitotic Cells (%) [5]: 94.29% and 66.67% | Population Normal (%) [5]: 100% | Population Apoptotic (%) [6]: 9.77% and 19.7% | Population Fragmented Nuclei (%) [6]: 5.36% and 2.25% | Population Healthy Nuclei (%) [6]: 85.61% and 79.15% | Population Hoechst High Intensity Objects (%) [6]: 0.14% and 0% | Population Membrane Permeable-Phenotype (%) [6]: 5.39% and 1.78% | Population Mitochondria Different-Phenotype (%) [6]: 8.88% and 16.01% | Population Mitotic Cells (%) [6]: 90.23% and 80.3% | Population Normal (%) [6]: 99.86% and 100% | Population Pyknosed Nuclei (%) [6]: 9.03% and 18.59%

C[C@@H]1C[C@H]2[C@@H]3CCC4=CC(=O)C=C[C@]4(C)[C@@]3(F)[C@@H](O)C[C@]2(C)[C@@]1(O)C(=O)CO [DEXAMETHASONE]
Population Apoptotic (%) [1]: 37% and 53% | Population Fragmented Nuclei (%) [1]: 8% and 7% | Population Healthy Nuclei (%) [1]: 78% and 80% | Population Hoechst High Intensity Objects (%) [1]: 2% and 8% | Population Membrane Permeable-Phenotype (%) [1]: 1% and 0% | Population Mitochondria Different-Phenotype (%) [1]: 45% and 62% | Population Mitotic Cells (%) [1]: 62% and 46% | Population Normal (%) [1]: 97% and 91% | Population Pyknosed Nuclei (%) [1]: 12% | Population Tubulin-Different-Phenotype (%) [1]: 24% and 26% | Total Cell Count [1]: 420 and 372 | Population Apoptotic (%) [2]: 37% and 44% | Population Fragmented Nuclei (%) [2]: 7% and 5% | Population Healthy Nuclei (%) [2]: 79% and 81% | Population Hoechst High Intensity Objects (%) [2]: 6% and 14% | Population Membrane Permeable-Phenotype (%) [2]: 0% | Population Mitochondria Different-Phenotype (%) [2]: 44% and 69% | Population Mitotic Cells (%) [2]: 62% and 55% | Population Normal (%) [2]: 93% and 85% | Population Pyknosed Nuclei (%) [2]: 13% | Population Tubulin-Different-Phenotype (%) [2]: 33% and 39% | Total Cell Count [2]: 374 and 436 | Population Apoptotic (%) [3]: 31% and 42% | Population Fragmented Nuclei (%) [3]: 9% and 12% | Population Healthy Nuclei (%) [3]: 78% and 79% | Population Hoechst High Intensity Objects (%) [3]: 4% and 7% | Population Membrane Permeable-Phenotype (%) [3]: 0% | Population Mitochondria Different-Phenotype (%) [3]: 30% and 45% | Population Mitotic Cells (%) [3]: 68% and 57% | Population Normal (%) [3]: 95% and 92% | Population Pyknosed Nuclei (%) [3]: 12% and 8% | Population Tubulin-Different-Phenotype (%) [3]: 17% | Total Cell Count [3]: 569 and 499 | Population Apoptotic (%) [4]: 36% and 44% | Population Fragmented Nuclei (%) [4]: 8% and 9% | Population Healthy Nuclei (%) [4]: 74% and 79% | Population Hoechst High Intensity Objects (%) [4]: 6% and 15% | Population Membrane Permeable-Phenotype (%) [4]: 0% | Population Mitochondria Different-Phenotype (%) [4]: 30% and 43% | Population Mitotic Cells (%) [4]: 63% and 56% | Population Normal (%) [4]: 93% and 84% | Population Pyknosed Nuclei (%) [4]: 16% and 11% | Population Tubulin-Different-Phenotype (%) [4]: 29% and 22% | Total Cell Count [4]: 453 and 513 | Population Apoptotic (%) [5]: 30% and 27% | Population Fragmented Nuclei (%) [5]: 15% | Population Healthy Nuclei (%) [5]: 77% and 78% | Population Hoechst High Intensity Objects (%) [5]: 1% and 3% | Population Membrane Permeable-Phenotype (%) [5]: 1% and 0% | Population Mitochondria Different-Phenotype (%) [5]: 18% and 27% | Population Mitotic Cells (%) [5]: 69% and 72% | Population Normal (%) [5]: 98% and 96% | Population Pyknosed Nuclei (%) [5]: 7% and 6% | Population Tubulin-Different-Phenotype (%) [5]: 12% and 15% | Total Cell Count [5]: 915 and 685 | Population Apoptotic (%) [6]: 25% and 50% | Population Fragmented Nuclei (%) [6]: 15% and 16% | Population Healthy Nuclei (%) [6]: 76% | Population Hoechst High Intensity Objects (%) [6]: 3% and 6% | Population Membrane Permeable-Phenotype (%) [6]: 0% | Population Mitochondria Different-Phenotype (%) [6]: 18% and 28% | Population Mitotic Cells (%) [6]: 75% and 49% | Population Normal (%) [6]: 96% and 93% | Population Pyknosed Nuclei (%) [6]: 7% | Population Tubulin-Different-Phenotype (%) [6]: 14% and 19% | Total Cell Count [6]: 760 and 756

O=C(O)Cc1ccccc1Nc1c(Cl)cccc1Cl [DICLOFENAC]
Population Apoptotic (%) [1]: 36% and 52% | Population Fragmented Nuclei (%) [1]: 7% | Population Healthy Nuclei (%) [1]: 77% and 79% | Population Hoechst High Intensity Objects (%) [1]: 5% and 10% | Population Membrane Permeable-Phenotype (%) [1]: 0% | Population Mitochondria Different-Phenotype (%) [1]: 53% and 61% | Population Mitotic Cells (%) [1]: 63% and 47% | Population Normal (%) [1]: 94% and 89% | Population Pyknosed Nuclei (%) [1]: 14% and 13% | Population Tubulin-Different-Phenotype (%) [1]: 32% and 23% | Total Cell Count [1]: 376 and 324 | Population Apoptotic (%) [2]: 30% and 57% | Population Fragmented Nuclei (%) [2]: 7% | Population Healthy Nuclei (%) [2]: 77% and 75% | Population Hoechst High Intensity Objects (%) [2]: 6% and 14% | Population Membrane Permeable-Phenotype (%) [2]: 0% | Population Mitochondria Different-Phenotype (%) [2]: 45% and 68% | Population Mitotic Cells (%) [2]: 69% and 42% | Population Normal (%) [2]: 93% and 85% | Population Pyknosed Nuclei (%) [2]: 14% and 17% | Population Tubulin-Different-Phenotype (%) [2]: 35% | Total Cell Count [2]: 480 and 370 | Population Apoptotic (%) [3]: 30% and 45% | Population Fragmented Nuclei (%) [3]: 7% and 6% | Population Healthy Nuclei (%) [3]: 76% and 78% | Population Hoechst High Intensity Objects (%) [3]: 3% and 10% | Population Membrane Permeable-Phenotype (%) [3]: 0% | Population Mitochondria Different-Phenotype (%) [3]: 44% and 37% | Population Mitotic Cells (%) [3]: 69% and 54% | Population Normal (%) [3]: 96% and 89% | Population Pyknosed Nuclei (%) [3]: 15% and 14% | Population Tubulin-Different-Phenotype (%) [3]: 24% and 9% | Total Cell Count [3]: 456 and 418 | Population Apoptotic (%) [4]: 25% and 49% | Population Fragmented Nuclei (%) [4]: 10% | Population Healthy Nuclei (%) [4]: 77% and 75% | Population Hoechst High Intensity Objects (%) [4]: 4% and 9% | Population Membrane Permeable-Phenotype (%) [4]: 0% | Population Mitochondria Different-Phenotype (%) [4]: 29% and 50% | Population Mitotic Cells (%) [4]: 74% and 50% | Population Normal (%) [4]: 95% and 90% | Population Pyknosed Nuclei (%) [4]: 12% and 14% | Population Tubulin-Different-Phenotype (%) [4]: 29% and 26% | Total Cell Count [4]: 650 and 462 | Population Apoptotic (%) [5]: 23% and 33% | Population Fragmented Nuclei (%) [5]: 11% and 15% | Population Healthy Nuclei (%) [5]: 82% and 79% | Population Hoechst High Intensity Objects (%) [5]: 2% | Population Membrane Permeable-Phenotype (%) [5]: 1% | Population Mitochondria Different-Phenotype (%) [5]: 22% and 16% | Population Mitotic Cells (%) [5]: 76% and 66% | Population Normal (%) [5]: 97% | Population Pyknosed Nuclei (%) [5]: 6% and 4% | Population Tubulin-Different-Phenotype (%) [5]: 15% and 10% | Total Cell Count [5]: 730 and 697 | Population Apoptotic (%) [6]: 36% | Population Fragmented Nuclei (%) [6]: 12% and 16% | Population Healthy Nuclei (%) [6]: 80% and 75% | Population Hoechst High Intensity Objects (%) [6]: 3% and 4% | Population Membrane Permeable-Phenotype (%) [6]: 1% and 0% | Population Mitochondria Different-Phenotype (%) [6]: 17% and 36% | Population Mitotic Cells (%) [6]: 63% | Population Normal (%) [6]: 96% and 95% | Population Pyknosed Nuclei (%) [6]: 7% | Population Tubulin-Different-Phenotype (%) [6]: 18% and 17% | Total Cell Count [6]: 883 and 649
